ChEMBL document CHEMBL4837207, “Discovery of pyrrolo[2,3-d]pyrimidine derivatives as potent Axl inhibitors: Design, synthesis and biological evaluation” (Eur J Med Chem, 2021)
pIC50: −log10 of the molar value.

Key:
[1] = tested on: BaF3; experiment: Antiproliferative activity against mouse BaF3 stably expressing human TEL-AXL incubated for 72 hrs; format: functional, cell-based; conditions: BaF3, 72 h
[2] = target: Mast/stem cell growth factor receptor Kit (Homo sapiens, UniProt P10721); experiment: Inhibition of Kit(unknown origin) by ELISA
[3] = tested on: BaF3; experiment: Antitumor activity against mouse BaF3 cells stably expressing human TEL-AXL xenografted in nude mouse assessed as tumor growth inhibition at 50 to 100 mg/kg, po administered once daily for 14 consecutive days relative to control; format: functional; conditions: dose 50-100 mg/kg; time 14 day
[4] = target: Hepatocyte growth factor receptor (Homo sapiens, UniProt P08581); experiment: Inhibition of c-MET (unknown origin) by ELISA
[5] = target: Ephrin type-A receptor 2 (Homo sapiens, UniProt P29317); experiment: Inhibition of EPHA2 (unknown origin) by ELISA
[6] = target: T1, Receptor-type tyrosine-protein kinase FLT3 (Homo sapiens, UniProt P36888); experiment: Inhibition of FLT-3 (unknown origin) by ELISA
T1 sequence (P36888 whole entry): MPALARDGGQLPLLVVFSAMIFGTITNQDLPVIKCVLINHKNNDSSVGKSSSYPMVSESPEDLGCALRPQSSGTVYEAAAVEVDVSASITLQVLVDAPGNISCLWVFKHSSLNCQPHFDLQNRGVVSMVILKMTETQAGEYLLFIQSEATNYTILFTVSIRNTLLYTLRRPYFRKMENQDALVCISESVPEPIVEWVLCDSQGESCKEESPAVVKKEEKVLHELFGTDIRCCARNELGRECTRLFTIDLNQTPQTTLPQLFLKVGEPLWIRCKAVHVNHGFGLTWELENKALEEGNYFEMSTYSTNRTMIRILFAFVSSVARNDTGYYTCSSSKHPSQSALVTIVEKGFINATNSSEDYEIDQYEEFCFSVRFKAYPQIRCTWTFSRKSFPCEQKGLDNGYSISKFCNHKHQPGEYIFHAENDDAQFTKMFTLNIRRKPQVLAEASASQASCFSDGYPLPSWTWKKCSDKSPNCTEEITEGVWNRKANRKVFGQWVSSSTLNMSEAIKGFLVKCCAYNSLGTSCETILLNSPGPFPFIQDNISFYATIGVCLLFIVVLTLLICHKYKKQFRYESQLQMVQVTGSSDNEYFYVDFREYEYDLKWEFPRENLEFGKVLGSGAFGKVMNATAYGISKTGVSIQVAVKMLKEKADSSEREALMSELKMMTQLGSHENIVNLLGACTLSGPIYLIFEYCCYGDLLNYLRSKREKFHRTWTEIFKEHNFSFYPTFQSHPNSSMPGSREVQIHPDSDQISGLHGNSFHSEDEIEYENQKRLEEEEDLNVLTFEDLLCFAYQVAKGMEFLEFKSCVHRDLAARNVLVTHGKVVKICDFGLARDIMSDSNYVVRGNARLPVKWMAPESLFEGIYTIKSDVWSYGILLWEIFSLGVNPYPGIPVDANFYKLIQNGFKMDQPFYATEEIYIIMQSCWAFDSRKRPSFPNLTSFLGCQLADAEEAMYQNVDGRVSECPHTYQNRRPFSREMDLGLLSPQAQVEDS

[7] = target: Vascular endothelial growth factor receptor 1 (Homo sapiens, UniProt P17948); experiment: Inhibition of VEGFR1 (unknown origin) by ELISA
[8] = target: T2, Tyrosine-protein kinase receptor UFO (Mus musculus) (UniProt Q00993); experiment: Inhibition of AXL phosphorylation in mouse BaF3 by Western blot analysis; conditions: dose 0.1-10 nM
T2 sequence (whole entry): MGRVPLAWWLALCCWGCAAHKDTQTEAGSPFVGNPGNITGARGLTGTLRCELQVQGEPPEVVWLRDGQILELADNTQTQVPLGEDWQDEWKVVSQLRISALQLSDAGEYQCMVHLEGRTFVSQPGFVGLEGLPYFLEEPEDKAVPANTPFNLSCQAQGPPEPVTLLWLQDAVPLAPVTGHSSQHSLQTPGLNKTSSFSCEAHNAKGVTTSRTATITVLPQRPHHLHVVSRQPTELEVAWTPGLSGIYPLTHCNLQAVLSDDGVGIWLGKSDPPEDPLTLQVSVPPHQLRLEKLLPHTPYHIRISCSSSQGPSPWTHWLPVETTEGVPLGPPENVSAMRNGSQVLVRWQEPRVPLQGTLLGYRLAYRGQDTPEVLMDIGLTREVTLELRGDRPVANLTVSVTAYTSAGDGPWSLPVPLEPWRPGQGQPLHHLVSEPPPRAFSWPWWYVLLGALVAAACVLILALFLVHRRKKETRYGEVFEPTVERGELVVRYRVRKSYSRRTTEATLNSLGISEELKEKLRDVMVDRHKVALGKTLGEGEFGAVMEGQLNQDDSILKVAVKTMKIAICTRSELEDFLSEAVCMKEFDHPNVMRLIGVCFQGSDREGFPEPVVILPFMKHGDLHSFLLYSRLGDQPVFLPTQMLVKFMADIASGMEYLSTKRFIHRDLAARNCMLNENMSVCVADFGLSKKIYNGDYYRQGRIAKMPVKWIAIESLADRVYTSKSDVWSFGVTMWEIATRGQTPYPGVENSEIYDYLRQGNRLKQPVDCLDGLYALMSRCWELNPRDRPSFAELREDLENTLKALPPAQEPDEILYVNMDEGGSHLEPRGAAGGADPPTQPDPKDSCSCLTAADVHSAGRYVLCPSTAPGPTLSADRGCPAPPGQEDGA
Summary of the method: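 Cells in exponential growth (BaF3 engineered to stably express constitutively active human wild-type TEL-Axl; MKN-45) exposed to the indicated concentrations for 2 h, then lysed in 1× SDS sample buffer. Phosphorylated proteins detected by Western blot.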

[9] = target: Platelet-derived growth factor receptor alpha (Homo sapiens, UniProt P16234); experiment: Inhibition of PDGFRalpha (unknown origin) by ELISA
[10] = Inhibition of ABL (unknown origin) by ELISA; set-up: species or system Homo sapiens
[11] = target: Receptor tyrosine-protein kinase erbB-4 (Homo sapiens, UniProt Q15303); experiment: Inhibition of ERBB4 (unknown origin) by ELISA
[12] = target: Platelet-derived growth factor receptor beta (Homo sapiens, UniProt P09619); experiment: Inhibition of PDGFRbeta (unknown origin) by ELISA
[13] = target: Insulin-like growth factor 1 receptor (Homo sapiens, UniProt P08069); experiment: Inhibition of IGF1R (unknown origin) by ELISA
[14] = Cmax in Sprague-Dawley rat at 3 mg/kg, po via gavage measured up to 24 hrs by LC-MS analysis; format: ADME, organism-based; set-up: route oral, dose 3 mg/kg, time <=24; conditions: in vivo
Summary of the method: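 Male Sprague-Dawley rats (n = 3) dosed once by oral gavage at 3 mg/kg as a solution in 5% DMSO/95% (0.5% CMC-Na). Blood sampled at 0.25, 0.5, 1, 2, 4, 6, 8 and 24 h, kept on wet ice, serum separated by centrifugation and stored at -20 °C. Serum levels measured by LC-MS/MS; parameters reported as means.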

[15] = target: Proto-oncogene tyrosine-protein kinase Src (Homo sapiens, UniProt P12931); experiment: Inhibition of SRC (unknown origin) by ELISA

Sequence of Receptor tyrosine-protein kinase erbB-4 (Q15303 whole entry): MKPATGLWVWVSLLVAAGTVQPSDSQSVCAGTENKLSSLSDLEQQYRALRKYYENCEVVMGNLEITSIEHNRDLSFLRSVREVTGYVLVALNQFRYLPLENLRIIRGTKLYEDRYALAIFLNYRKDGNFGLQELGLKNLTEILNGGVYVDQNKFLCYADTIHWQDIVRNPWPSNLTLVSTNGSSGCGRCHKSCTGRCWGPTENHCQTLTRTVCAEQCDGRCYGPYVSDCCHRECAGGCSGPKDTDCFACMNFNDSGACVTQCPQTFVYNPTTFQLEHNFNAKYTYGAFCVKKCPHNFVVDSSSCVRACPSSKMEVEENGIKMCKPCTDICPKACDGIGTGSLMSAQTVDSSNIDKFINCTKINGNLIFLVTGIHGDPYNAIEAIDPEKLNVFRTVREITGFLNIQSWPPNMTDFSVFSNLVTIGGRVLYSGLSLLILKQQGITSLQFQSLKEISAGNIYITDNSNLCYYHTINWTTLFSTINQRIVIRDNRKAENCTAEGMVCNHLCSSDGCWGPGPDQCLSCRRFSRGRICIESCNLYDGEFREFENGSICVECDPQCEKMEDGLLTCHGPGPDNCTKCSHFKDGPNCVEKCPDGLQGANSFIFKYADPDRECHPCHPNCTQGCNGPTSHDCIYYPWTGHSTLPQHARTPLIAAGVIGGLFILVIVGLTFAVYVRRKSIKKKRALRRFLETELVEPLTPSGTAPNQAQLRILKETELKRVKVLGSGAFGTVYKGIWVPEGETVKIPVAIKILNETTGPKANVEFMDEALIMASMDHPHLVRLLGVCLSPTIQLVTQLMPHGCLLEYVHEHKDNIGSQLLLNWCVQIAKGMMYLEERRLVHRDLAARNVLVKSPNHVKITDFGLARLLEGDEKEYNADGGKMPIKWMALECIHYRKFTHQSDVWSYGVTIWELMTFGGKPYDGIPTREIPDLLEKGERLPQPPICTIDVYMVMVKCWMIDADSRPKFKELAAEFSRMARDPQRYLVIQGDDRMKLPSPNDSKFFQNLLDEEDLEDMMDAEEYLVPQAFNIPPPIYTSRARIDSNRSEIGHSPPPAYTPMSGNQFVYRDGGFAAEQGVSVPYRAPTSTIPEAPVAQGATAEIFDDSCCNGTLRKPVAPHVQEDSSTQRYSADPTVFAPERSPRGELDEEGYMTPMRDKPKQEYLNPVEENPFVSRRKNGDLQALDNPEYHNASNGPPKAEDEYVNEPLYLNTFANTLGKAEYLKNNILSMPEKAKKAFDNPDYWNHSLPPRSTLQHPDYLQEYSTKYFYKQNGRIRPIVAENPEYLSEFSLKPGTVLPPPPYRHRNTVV
Sequence of Ephrin type-A receptor 2 (P29317 whole entry): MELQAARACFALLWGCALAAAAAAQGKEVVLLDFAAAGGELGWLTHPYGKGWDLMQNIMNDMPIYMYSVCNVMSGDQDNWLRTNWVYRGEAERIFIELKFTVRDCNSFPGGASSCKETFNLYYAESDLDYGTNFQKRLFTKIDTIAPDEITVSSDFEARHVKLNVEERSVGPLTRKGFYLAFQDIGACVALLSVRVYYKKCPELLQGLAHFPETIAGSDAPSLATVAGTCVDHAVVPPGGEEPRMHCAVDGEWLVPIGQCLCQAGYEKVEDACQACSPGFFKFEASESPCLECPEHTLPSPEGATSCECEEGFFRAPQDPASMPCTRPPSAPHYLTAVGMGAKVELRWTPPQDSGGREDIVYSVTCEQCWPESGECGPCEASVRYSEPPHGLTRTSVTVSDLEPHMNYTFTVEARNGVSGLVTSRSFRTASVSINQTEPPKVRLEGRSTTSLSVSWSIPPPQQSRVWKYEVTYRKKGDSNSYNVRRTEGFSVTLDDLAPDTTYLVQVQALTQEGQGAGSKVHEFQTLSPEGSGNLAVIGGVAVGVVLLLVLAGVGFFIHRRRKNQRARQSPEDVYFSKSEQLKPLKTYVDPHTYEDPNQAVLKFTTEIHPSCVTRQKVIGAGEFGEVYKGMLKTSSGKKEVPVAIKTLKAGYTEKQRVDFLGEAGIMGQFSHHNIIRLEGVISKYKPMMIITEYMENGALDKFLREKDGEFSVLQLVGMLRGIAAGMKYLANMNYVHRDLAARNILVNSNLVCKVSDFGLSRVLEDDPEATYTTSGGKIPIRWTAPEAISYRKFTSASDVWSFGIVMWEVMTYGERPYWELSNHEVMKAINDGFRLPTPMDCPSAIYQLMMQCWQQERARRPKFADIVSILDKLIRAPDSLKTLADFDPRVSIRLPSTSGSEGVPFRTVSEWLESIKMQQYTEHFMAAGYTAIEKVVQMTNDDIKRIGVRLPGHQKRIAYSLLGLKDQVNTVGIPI
Sequence of Mast/stem cell growth factor receptor Kit (P10721 whole entry): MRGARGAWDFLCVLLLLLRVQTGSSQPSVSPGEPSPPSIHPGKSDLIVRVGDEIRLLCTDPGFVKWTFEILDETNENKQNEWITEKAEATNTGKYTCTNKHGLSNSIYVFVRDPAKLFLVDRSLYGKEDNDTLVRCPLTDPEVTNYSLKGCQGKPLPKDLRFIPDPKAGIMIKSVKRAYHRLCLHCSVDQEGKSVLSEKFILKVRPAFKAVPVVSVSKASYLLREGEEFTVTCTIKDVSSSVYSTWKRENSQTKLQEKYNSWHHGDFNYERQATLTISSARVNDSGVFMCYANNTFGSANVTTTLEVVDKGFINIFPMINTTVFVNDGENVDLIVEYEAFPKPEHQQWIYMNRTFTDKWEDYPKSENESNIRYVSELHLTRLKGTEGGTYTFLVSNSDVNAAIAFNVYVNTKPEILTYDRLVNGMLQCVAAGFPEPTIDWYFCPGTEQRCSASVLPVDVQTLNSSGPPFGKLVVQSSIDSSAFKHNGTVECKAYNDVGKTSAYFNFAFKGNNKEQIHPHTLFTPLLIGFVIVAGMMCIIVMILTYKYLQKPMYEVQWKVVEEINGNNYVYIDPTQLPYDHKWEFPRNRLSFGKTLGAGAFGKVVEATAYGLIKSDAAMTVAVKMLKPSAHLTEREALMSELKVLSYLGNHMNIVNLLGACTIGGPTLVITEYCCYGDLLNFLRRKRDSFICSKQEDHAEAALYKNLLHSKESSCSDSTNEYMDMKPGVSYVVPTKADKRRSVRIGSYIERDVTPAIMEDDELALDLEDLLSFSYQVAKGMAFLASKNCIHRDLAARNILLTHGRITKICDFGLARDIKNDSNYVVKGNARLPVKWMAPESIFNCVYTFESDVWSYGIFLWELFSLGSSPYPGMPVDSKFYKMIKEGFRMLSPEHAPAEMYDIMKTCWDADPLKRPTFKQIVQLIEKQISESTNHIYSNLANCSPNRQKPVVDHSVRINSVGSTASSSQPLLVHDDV
Sequence of Hepatocyte growth factor receptor (P08581 whole entry): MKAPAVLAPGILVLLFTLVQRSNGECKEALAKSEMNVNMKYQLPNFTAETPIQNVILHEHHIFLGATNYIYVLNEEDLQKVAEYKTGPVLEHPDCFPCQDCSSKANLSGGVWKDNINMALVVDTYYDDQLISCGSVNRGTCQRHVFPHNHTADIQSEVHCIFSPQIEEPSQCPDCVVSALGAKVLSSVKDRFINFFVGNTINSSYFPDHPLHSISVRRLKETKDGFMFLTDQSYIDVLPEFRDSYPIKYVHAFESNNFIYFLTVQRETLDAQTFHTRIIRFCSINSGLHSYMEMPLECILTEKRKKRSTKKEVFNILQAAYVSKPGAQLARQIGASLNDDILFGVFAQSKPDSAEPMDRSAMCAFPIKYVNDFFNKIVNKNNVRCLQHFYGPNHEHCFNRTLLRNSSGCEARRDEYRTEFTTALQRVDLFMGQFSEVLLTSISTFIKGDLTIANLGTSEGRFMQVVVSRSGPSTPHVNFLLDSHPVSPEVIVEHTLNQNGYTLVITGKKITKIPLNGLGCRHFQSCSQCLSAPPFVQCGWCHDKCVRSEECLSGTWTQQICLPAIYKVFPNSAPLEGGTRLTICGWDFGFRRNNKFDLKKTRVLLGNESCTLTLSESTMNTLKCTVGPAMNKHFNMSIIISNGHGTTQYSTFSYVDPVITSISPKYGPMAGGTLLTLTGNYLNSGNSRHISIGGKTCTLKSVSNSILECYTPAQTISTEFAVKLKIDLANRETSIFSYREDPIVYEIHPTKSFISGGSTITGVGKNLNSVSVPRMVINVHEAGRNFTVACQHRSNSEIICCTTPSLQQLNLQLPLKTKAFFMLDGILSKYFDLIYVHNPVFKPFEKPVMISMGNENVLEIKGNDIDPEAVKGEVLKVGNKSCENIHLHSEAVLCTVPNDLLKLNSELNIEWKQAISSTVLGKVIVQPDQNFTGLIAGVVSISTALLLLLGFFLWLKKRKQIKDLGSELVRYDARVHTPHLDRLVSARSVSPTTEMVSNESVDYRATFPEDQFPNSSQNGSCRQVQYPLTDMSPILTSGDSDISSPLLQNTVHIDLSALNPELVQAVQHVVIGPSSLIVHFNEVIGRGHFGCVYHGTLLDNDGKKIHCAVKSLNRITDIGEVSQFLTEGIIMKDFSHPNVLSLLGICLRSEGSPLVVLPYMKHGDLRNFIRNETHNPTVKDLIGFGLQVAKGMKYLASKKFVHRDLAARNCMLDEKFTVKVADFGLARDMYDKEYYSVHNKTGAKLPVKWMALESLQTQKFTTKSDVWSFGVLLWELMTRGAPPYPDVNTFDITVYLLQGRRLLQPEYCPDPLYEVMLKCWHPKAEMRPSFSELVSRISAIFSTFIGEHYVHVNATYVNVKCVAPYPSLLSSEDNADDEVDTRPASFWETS

pIC50 [1]: > 9.00 | pIC50 [2]: < 6.00 | pIC50 [4]: 8.35 | pIC50 [5]: < 6.30 | pIC50 [6]: < 6.00 | pIC50 [7]: < 6.00 | inhibition [8]: Dose-Dependent Effect | pIC50 [9]: < 6.00 | pIC50 [10]: < 6.00 | pIC50 [11]: < 6.00 | pIC50 [12]: < 6.00 | pIC50 [13]: < 6.00 | Cmax [14]: 14100 ng/mL | pIC50 [15]: < 6.00
Structure (SMILES): CC(C)n1cc(C(=O)Nc2cc(F)c(-c3c[nH]c4ncnc(N)c34)cc2F)c(=O)c(-c2ccc(F)cc2)c1
TGI [3]: 67.4%
